Experimental findings from publication PMC4806563 (Nature chemistry, 2016) are described below.

In experiment [1] the test system is PGTs 141–144. The experiment in a line: Glycan microarray on ACG slide, PGTs 141–144 binding. Particulars: panel of glycans I–XI on ACG slide. On the set-up: species or system human. The gist of the method:
(§1)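 Glycans I–XI carry a phosphonic acid tail and immobilize spontaneously and covalently on an aluminium oxide-coated glass (ACG) slide. Glycan concentration sets density and spacing. The printed array is incubated with antibody, then with a secondary antibody, and read by fluorescence. Surface dissociation constants (K_D surf) for glycan–antibody binding are derived from the signals.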

Experiment [2] relates to DyLight649-conjugated donkey anti-human IgG antibody. The experiment in a line: NHS glycan array, binding of secondary antibody. As to conditions: NHS slide.
Experiment [3] has as its system PG16. The experiment in a line: Glycan microarray on ACG slide, PG16 binding. Details: species or system human. Particulars: ACG surface, 100 μM printed, serial dilution experiment. The gist of the method:
as §1

Experiment [4] relates to PG16. The experiment in a line: Glycan microarray on NHS-activated glass slide, PG16 binding. Details: species or system human. As to conditions: glycans printed at 100 μM.

Consider `CC(=O)N[C@H]1[C@H](O[C@H]2[C@H](O)[C@@H](NC(C)=O)C(O)O[C@@H]2CO)O[C@H](CO)[C@@H](O[C@@H]2O[C@H](CO[C@H]3O[C@H](CO[C@H]4O[C@H](CO)[C@@H](O)[C@H](O)[C@@H]4O[C@H]4O[C@H](CO)[C@@H](O)[C@H](O)[C@@H]4O)[C@@H](O)[C@H](O[C@H]4O[C@H](CO)[C@@H](O)[C@H](O)[C@@H]4O[C@H]4O[C@H](CO)[C@@H](O)[C@H](O)[C@@H]4O)[C@@H]3O)[C@@H](O)[C@H](O[C@H]3O[C@H](CO)[C@@H](O)[C@H](O)[C@@H]3O[C@H]3O[C@H](CO)[C@@H](O)[C@H](O)[C@@H]3O[C@H]3O[C@H](CO)[C@@H](O)[C@H](O)[C@@H]3O)[C@@H]2O)[C@@H]1O` (stereo partly shown) [Man9GlcNAc2], for which the “PGTs 141–144 binding” value in experiment [1] was “significant decrease in the affinity”. On to Man4GlcAc2 [glycan 5], for which the “fluorescent signal from non-specific binding of secondary antibody” value in experiment [2] is on record as “strong fluorescent signal”. Take Man5GlcNAc2 [IV]: the PG16 binding entry is recorded as “unable to detect” in experiment [3] and “could not observe binding” in experiment [4].
